V-ATPase pH – regulators of yeast V-ATPase proton pumping, primary screen, pHLuorin cytosolic pH fluorescence; S. cerevisiae; response, % at 10 µM; 0.37% of 350,000 active; AID 504577, 2011; in the data active means response mostly above about 7.3%, no sharp cut-off; inactive means mostly below about 5.4%; further: actives read high
ADAM10 inh – human ADAM10 inhibitors, primary screen, biochemical, QFRET, HTS | Disintegrin and metalloproteinase domain-containing protein 10 (Homo sapiens), O14672 | recombinant ADAM10, EDANS/DABCYL FRET peptide cleavage, 3 h | inhibition, % at 7 µM | 0.62% of 370,000 active;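 active means inhibition above a per-campaign cutoff equal to the mean of compounds falling between control-based bounds plus 3 SD, cut at about 20% in these data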
Target sequence (O14672 214-748 limits assumed): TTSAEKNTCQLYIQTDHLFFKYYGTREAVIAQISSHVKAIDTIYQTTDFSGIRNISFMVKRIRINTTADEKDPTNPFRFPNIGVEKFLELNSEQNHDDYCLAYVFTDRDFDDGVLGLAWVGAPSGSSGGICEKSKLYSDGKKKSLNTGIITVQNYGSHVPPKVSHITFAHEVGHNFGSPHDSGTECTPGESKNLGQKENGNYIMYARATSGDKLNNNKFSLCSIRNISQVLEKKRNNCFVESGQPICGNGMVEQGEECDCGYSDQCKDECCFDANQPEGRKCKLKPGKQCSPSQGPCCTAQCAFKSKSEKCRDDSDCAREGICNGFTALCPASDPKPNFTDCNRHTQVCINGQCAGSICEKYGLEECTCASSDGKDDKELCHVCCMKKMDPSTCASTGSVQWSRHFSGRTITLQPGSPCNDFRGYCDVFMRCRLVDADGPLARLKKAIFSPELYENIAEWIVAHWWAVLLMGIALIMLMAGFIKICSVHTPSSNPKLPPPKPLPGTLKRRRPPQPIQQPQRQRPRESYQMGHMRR
aDG glyco up – activators of alpha-DG glycosylation, primary screen, uHTS, Pro5-aDG cells, AlphaScreen; alpha-DG glycosylation AlphaScreen (IIH6); 0% Pro5, 100% B10-LARGE cell signal; activation, % at 10 µM; 0.22% of 360,000 active; AID 624168, 2012;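 active means activation of at least 8% versus controls, or a plate z-score of at least 8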;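 further: Pro5 are CHO cells carrying HIG-tagged alpha-DG that lacks glycosylation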
Hep lipid drop – inhibitors of hepatocyte lipid droplet formation, primary screen, imaging, high-throughput imaging, BODIPY stain; inhibition, % at 6.5 µM; AID 1656, 2009; AML12 mouse hepatocytes, oleate lipid droplets; 0.4% of 240,000 active;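 active means lipid droplet intensity inhibited by at least 50%, with more than 500 cells counted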
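Material – AML12 mouse liver cells · Also added – oleate loading, 100 µM · Compound dosing – 6.5 µM single-point dosing · Times – overnight treatment with compound plus oleate · Measured by – fluorescence imaging, 20x objective, two fields per well · Read-out – percent inhibition of filter-corrected integrated lipid droplet intensity per well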
ADAM17 inh – ADAM17 inhibitors, primary screen, biochemical, QFRET | inhibition, % at 6.95 µM | 0.83% of 370,000 active | recombinant ADAM17, EDANS/DABCYL FRET peptide cleavage | Disintegrin and metalloproteinase domain-containing protein 17 (Homo sapiens), P78536;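 active means inhibition above the mean of compounds lying between control limits plus 3 SD, set per campaign, cut at about 8.5% in these data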
MPTP block – mitochondrial permeability transition pore inhibitors, primary screen, biochemical, isolated mouse mitochondria, absorbance | Ca2+ swelling absorbance, 30 min | inhibition, % at 10 µM | 1.4% of 360,000 active | AID 602449, 2012;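 active means inhibition of 50% or more, scaled per plate between neutral and stimulator controls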
Of the large screens only hits and unclear results are named; the others gave an inactive call. Compounds with a hit are over-represented: about 3.1% of the library has one in this group of screens.

CCN(CC)S(=O)(=O)c1cc(OCC(N)=O)c(C)cc1Cl	V-ATPase pH 14.5
Cc1cccc(N2CCN(S(=O)(=O)c3c(C)[nH]c(C)c3C(=O)N3CCCC3)CC2C)c1 (stereo unspecified)	none
COc1ccc(OC)c(NC(=O)c2cc3n(n2)C(C(F)(F)F)CC(c2ccc4c(c2)OCO4)N3)c1 (stereo unspecified)	none
COC(=O)C1CN(Cc2cn(Cc3ccc(Cl)cc3)nn2)CCS(=O)(=O)N1Cc1ccc(C)cc1 (stereo unspecified)	none (no result: V-ATPase pH, aDG glyco up, Hep lipid drop, MPTP block)
Cc1ccc(N2CCN(/N=C\c3cccnc3)CC2)cc1	none (no result: V-ATPase pH, aDG glyco up, Hep lipid drop, MPTP block)
O=C(COC(=O)c1ccc([N+](=O)[O-])s1)c1ccc[nH]1	V-ATPase pH 39 (no result: Hep lipid drop)
O=C(Nc1ccc(F)cc1F)N1CCCN(c2ccc([N+](=O)[O-])cn2)CC1	none
C[C@H]1CN([C@@H](C)CO)C(=O)c2cccc(NC(=O)Nc3ccc(C(F)(F)F)cc3)c2O[C@@H]1CN(C)C(=O)Nc1ccc(F)cc1	ADAM10 inh 23 (no result: Hep lipid drop)
COc1ccc(NC(=O)CCC2COc3ccccc3O2)c(OC)c1 (stereo unspecified)	none
C[C@H](CO)N1C[C@H](C)[C@@H](CN(C)Cc2ccc(Oc3ccccc3)cc2)Oc2c(NC(=O)C3CC3)cccc2C1=O	ADAM10 inh 22 (no result: Hep lipid drop)
O=C(NC(=S)Nc1ccccc1N1CCCCC1)c1ccc(-c2cccc([N+](=O)[O-])c2)o1	none
COc1cccc(-c2nnc(SCC(=O)Nc3cccc4ccccc34)n2Cc2ccco2)c1	none (no result: V-ATPase pH, aDG glyco up, Hep lipid drop, MPTP block)
CCOC(=O)c1[nH]c(C)c(C(=O)NCc2ccc(C)cc2)c1C	none (no result: Hep lipid drop)
N#C/C(=C/c1ccc(N2CCCCC2)o1)C(=O)Nc1ccc2ccccc2c1	V-ATPase pH 41
CN(C)c1ccc(NC(=O)CSc2nc3ccccc3c(=O)n2C2CCCCC2)cc1	ADAM17 inh 12 (no result: Hep lipid drop)
CCn1c(SCC(=O)Nc2nc(-c3ccc(C)cc3)cs2)nnc1-c1ccccc1	none
CCc1cc(Cn2nc(-c3ccccc3)cc2C(=O)NCc2cccs2)on1	ADAM10 inh 37.1, ADAM17 inh 16.3 (no result: Hep lipid drop)
COc1cccc(CNC(=O)CN2CCCc3ccccc32)c1OC	none (no result: V-ATPase pH, aDG glyco up, Hep lipid drop, MPTP block)
O=C(Nc1cccc(Cl)c1)c1ccc(OC(=S)N2CCOCC2)cc1	none
COc1ccc(S(=O)(=O)N(C)C[C@H]2Oc3ccc(NC(=O)Nc4ccc(C(F)(F)F)cc4)cc3C(=O)N([C@H](C)CO)C[C@@H]2C)cc1	ADAM10 inh 29, ADAM17 inh 12 (no result: Hep lipid drop)
COc1ccc(OC)c(NC(=O)c2nnn(Cc3ccccc3C)c2N)c1	ADAM10 inh 27.0
Cc1ccc(NC(=O)COc2ccc3oc4c(c3c2)CCCC4)nc1	none
CC(COc1cccc(OC(F)(F)F)c1)CN1CCC(C(O)(c2ccccc2)c2ccccc2)CC1 (stereo unspecified)	none (no result: V-ATPase pH, aDG glyco up, Hep lipid drop, MPTP block)
COc1cc(OC)cc(C(=O)OCC(=O)Nc2nnc(-c3ccccc3)o2)c1	none (no result: Hep lipid drop)
C[C@@H]1CN([C@H](C)CO)C(=O)Cc2cc(NC(=O)Nc3ccccc3)ccc2O[C@@H]1CN(C)Cc1ccc2c(c1)OCO2	ADAM10 inh 20 (no result: Hep lipid drop)
COc1cc2c(c(OC)c1OC)C1(CCCCC1)CC2NS(=O)(=O)C(C)C (stereo unspecified)	none (no result: V-ATPase pH, aDG glyco up, Hep lipid drop, MPTP block)
CCN(CC)C(=O)CSc1nnc(-c2cccs2)o1	none (no result: V-ATPase pH, aDG glyco up, Hep lipid drop, MPTP block)
O=C(N/N=C/c1cn(-c2ccccc2)nc1-c1cc2ccccc2o1)c1c[nH]c2ccccc12	Hep lipid drop 52
CCc1noc(C)c1C(=O)OCC(=O)Nc1ccc(F)cc1Cl	none (no result: Hep lipid drop)
CSCCC(NS(=O)(=O)c1cccc(C(F)(F)F)c1)C(=O)N1CCN(C(=O)c2ccco2)CC1 (stereo unspecified)	none (no result: Hep lipid drop)
N#Cc1c2ccc([N+](=O)[O-])cc2[n+]([O-])n1-c1ccccc1	V-ATPase pH 28 (no result: Hep lipid drop)
Cc1cccc(NC(=S)N2CCN(Cc3ccccc3)CC2)c1C	V-ATPase pH 16
Oc1ccc(-c2csc(Nc3ncccn3)n2)c(O)c1	V-ATPase pH 15.0
Cc1ccc(C(=O)N2CCCC2)cc1S(=O)(=O)Nc1ccccc1	none
Cc1ccccc1Oc1nc(-c2ccccn2)nc2ccccc12	aDG glyco up 2.1
CS(=O)(=O)Nc1ccc2c(c1)nc1n2CCOC1	V-ATPase pH 20.2 (no result: Hep lipid drop)

High-throughput results deposited in PubChem BioAssay by several laboratories.
